Source: PubChem
This is a sample that favours compounds with a hit; in the whole collection about 6.6% have one here.
HEK293 NFkB inh – lowers PMA/ionomycin-induced NF-kB signal in HEK293 cells; HEK-293 NF-kB luciferase reporter, luminescence; 0.21% of 62,000 active; AID 465; inhibition, % at 3 µM;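 active = inhibition above the mean of all tested compounds plus 3 SD, cut at about 40% in these data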;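 also: 0% = stimulated DMSO wells and 100% = 10 µM reference inhibitor 5653914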
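Reagent: PMA plus ionomycin mix as NF-kB-activating stimulus. Assay system: NF-kB luciferase reporter HEK-293 cells. Technique: luminescence from luciferase substrate reagent. Incubation: 1 h compound pre-incubation, 16 h PMA/ionomycin at 37 °C. Benchmarks: DMSO only as uninhibited control, 10 µM reference inhibitor as full inhibition. Repeats: tested once.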
HER2 expr 66K – lowers expression of human Her2 kinase | HER2 level % of control, % at 10 µM | P04626 | AID 645 | SKBR-3 HER2 protein level, AlphaScreen, 18-24 h; hits give low values | 0.69% of 65,000 active;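 active = HER2 level under 5% of the carrier-only control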;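 also: 100% = DMSO carrier and 0% = 500 nM PU-H71 HSP90 inhibitor; lower value means stronger loss of Her2 protein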
JNK3 blocker – JNK3 (human) kinase inhibition; AID 746; purified JNK3 kinase activity, HTS; inhibition, % at 8 µM; 0.61% of 60,000 active; in the data active = inhibition above about 17%;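 also: 0% = DMSO and 100% = reference inhibitor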
M1 ag – agonists of M1 muscarinic receptor; 3% of 64,000 active; CHO-M1 cells, Fluo-4 calcium fluorescence, agonist mode; hits give high values; B-score at 10 µM;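 active = fluorescence rise, raw or as B-score row- and column-corrected plate score, outside the 99.7% band of its plate's samples, either direction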
M1 antagonist – blocks the rat M1 muscarinic receptor response to acetylcholine. CHO-M1 cells, Fluo-4 calcium, ACh EC80 antagonist mode; hits give low values. 3.4% of 64,000 active. P08482. B-score at 10 µM;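 active = calcium fluorescence response, raw or row-and-column corrected B-score, differing from the plate sample mean either way at a set confidence level, mostly lower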
BAP1 inh – blocks human BAP1 ubiquitin-AMC hydrolysis | calls only at 20 µM | Q92560 | recombinant BAP1, Ub-AMC hydrolysis fluorescence kinetic; hits give low values | 0.48% of 72,000 active;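 active = activity remaining at or below 50% of control, provided the compound also passes the data quality filters; inactive = the rest, including low values that fail the filters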;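 also: 100% = DMSO wells rate and 0% = substrate alone blank rate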
Target sequence (Q92560 whole entry, looked up): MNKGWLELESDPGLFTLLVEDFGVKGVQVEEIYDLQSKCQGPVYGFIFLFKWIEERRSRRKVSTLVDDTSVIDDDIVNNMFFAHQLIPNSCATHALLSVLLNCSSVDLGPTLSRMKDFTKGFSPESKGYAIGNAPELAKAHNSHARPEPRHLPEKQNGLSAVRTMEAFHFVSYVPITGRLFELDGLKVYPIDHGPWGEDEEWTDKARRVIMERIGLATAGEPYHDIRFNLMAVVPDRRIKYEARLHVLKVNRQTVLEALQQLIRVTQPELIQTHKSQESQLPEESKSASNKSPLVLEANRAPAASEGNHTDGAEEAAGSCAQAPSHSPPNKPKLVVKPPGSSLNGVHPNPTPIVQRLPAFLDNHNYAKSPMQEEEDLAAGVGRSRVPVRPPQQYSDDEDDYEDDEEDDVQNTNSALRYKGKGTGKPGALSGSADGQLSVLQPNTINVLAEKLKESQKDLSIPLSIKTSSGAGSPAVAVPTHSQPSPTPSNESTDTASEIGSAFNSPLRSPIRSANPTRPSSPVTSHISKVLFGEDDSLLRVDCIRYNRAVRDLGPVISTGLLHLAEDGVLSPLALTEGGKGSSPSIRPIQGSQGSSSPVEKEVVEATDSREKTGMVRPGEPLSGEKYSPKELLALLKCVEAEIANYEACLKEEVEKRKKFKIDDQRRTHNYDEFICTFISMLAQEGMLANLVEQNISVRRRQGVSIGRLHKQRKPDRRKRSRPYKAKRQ
* hit, by the source's call; i = inactive; · = no result given; + = active, no number.

SMILES	HEK293 NFkB inh	HER2 expr 66K	JNK3 blocker	M1 ag	M1 antagonist	BAP1 inh
CCn1c(SCC(=O)Nc2ccc(Cl)cc2)nnc1C1CC1	13	105	22*	-0.71	0.047	i
O=[N+]([O-])c1ccc(C=NCC23CC4CC(CC(C4)C2)C3)cc1	·	·	·	·	·	i
O=c1cc(N2CCN(c3ccccc3F)CC2)[nH]c(=O)n1-c1ccc(Br)cc1	14	93	3	-2.6*	0.35	i
O=C1CC(c2ccccc2)CC2=C1C(c1ccc(C(F)(F)F)cc1)Nc1ccccc1N2 (configuration not stated)	·	·	·	·	·	i
O=[N+]([O-])c1cc(C(F)(F)F)ccc1N1CCN(c2ccc(C(F)(F)F)cc2[N+](=O)[O-])CC1	·	·	·	·	·	i
COC(=O)c1sc(S(=O)(=O)N2CCN(c3ccccc3)CC2)c(C(=O)OC)c1C	16	-30*	-3	-0.033	0.4	i
Cc1ccc(C(=O)Nc2nnc(N=Cc3ccc(F)cc3)s2)cc1	·	·	·	·	·	i
C=CCn1c(C)cc(C(=O)CSc2nnc(NCc3ccccc3)s2)c1C	17	80	-1	-0.065	1.9*	·
C=CCSC1=N/C(=C\c2ccc3c(c2)OCO3)C(=O)S1	10	81	0	0.16	-0.23	i
COC(=O)C1=C(C)NC(=O)NC1c1cc(Cl)c(O)c(OC)c1 (configuration not stated)	·	·	·	·	·	i
COc1ccc(NS(=O)(=O)c2ccc(C)cc2)cc1[N+](=O)[O-]	·	·	·	·	·	i
Clc1ccc(-c2nnc(-c3ccccc3)o2)c(Cl)c1	-28	-26*	-2	-0.35	0.23	i
O=C(NCCCn1ccnc1)c1cc(S(=O)(=O)N2CCOCC2)c(Cl)cc1Cl	15	-32*	·	-0.19	1.2	·
O=S(=O)(c1cccc(-c2nnc(SCc3nc4ccccc4s3)o2)c1)N1CCOCC1	-21	64	0	0.26	-0.8	i
COc1ccc(N(C(=O)c2ccco2)S(=O)(=O)c2cc(OC)ccc2OC)cc1	6	92	-2	0.081	1.9*	i
CCSc1nnc2c(n1)OC(c1ccc3ccccc3c1)Nc1ccccc1-2 (configuration not stated)	·	·	·	·	·	i
Cc1ccc(S(=O)(=O)N2CCN(S(=O)(=O)N3CCCCC3)CC2)cc1	9	127	2	-1.1	1.3	i
CCCCC(=O)Nc1ncc(Br)s1	8	58	28*	-0.51	-0.96	i
Cc1[nH]nc2c1C(C1CC=CCC1)C(C#N)=C(N)O2 (configuration not stated)	7	-10*	0	-0.11	0.85	i
CCCCn1c(SCC(=O)N2CCCc3ccccc32)nc2c1c(=O)n(C)c(=O)n2C	12	87	-1	9.7*	-0.034	i
O=c1oc2c(CN3CCCCC3)c(O)ccc2cc1-c1nc2ccccc2[nH]1	6	103	-8	182*	-18*	i
Cc1cccc(C)c1-n1nnnc1SCSc1nnnn1-c1c(C)cccc1C	45*	70	-2	0.16	0.11	i
COc1ccc(/C(O)=C2/C(=O)C(=O)N(CCN(C)C)C2c2ccc(C)cc2)cc1Cl (configuration not stated)	15	109	-5	-0.44	0.58	i
CCOC(=O)c1[nH]cnc1C(=O)Nc1ccccn1	24	83	10	0.37	0.059	i
CCOC(=O)c1c(-c2cccs2)csc1NC(=O)c1ccco1	13	-28*	1	-1.5	0.23	·
SMILES	HEK293 NFkB inh	HER2 expr 66K	JNK3 blocker	M1 ag	M1 antagonist	BAP1 inh
Oc1ccc(-c2nc3ccc4ccccc4c3c3c2CCC3)c(O)c1	·	·	·	·	·	i
COc1ccc2cc(C(=O)NCc3ccco3)c(=O)oc2c1	4	94	0	0.011	0.077	·
CCN(CCNC(=O)C1CCN(Cc2nc(-c3ccc(Cl)cc3)oc2C)CC1)c1ccccc1	17	-17*	-4	0.71	-1.3	i
Cc1sc2nc(CN(C(=O)c3cccs3)C3CCCC3)[nH]c(=O)c2c1C	12	99	4	0.66	1.9*	i
O=C(Cc1ccccc1)Nc1cccc(-c2nc3ncccc3o2)c1	15	88	8	-0.35	-0.18	i
O=C(CCCSc1nc2ccccc2[nH]1)NC1=NCCS1	5	91	·	1.3	1.7*	·
O=C(Nc1nc(-c2cc3ccccc3oc2=O)cs1)c1ccc(S(=O)(=O)N2CCc3ccccc32)cc1	·	·	·	·	·	i
COC(=O)C1=C(CN2CCCc3ccccc32)NC(=O)NC1c1ccc(F)cc1 (configuration not stated)	70*	96	-5	1.2	0.68	i
CC1CN(c2nc3c(c(=O)n(C)c(=O)n3C)n2Cc2c(Cl)cccc2Cl)CC(C)O1 (configuration not stated)	27	117	-6	-0.28	3.2*	i
CCOC(=O)c1c(-c2ccccc2)[nH]c2ccc(O)cc12	-11	107	42*	0.068	-0.54	i
CC1CCN(c2nc3ccccc3nc2C(C#N)S(=O)(=O)c2ccccc2)CC1 (configuration not stated)	4	80	·	3.8*	0.52	·
NC(=O)c1ccccc1NC(=O)C(Cc1ccccc1)N1C(=O)c2ccccc2C1=O (configuration not stated)	·	·	·	·	·	i
CCc1nc(SCC(=O)N2CCCc3ccccc32)c2c(=O)n(C)c(=O)n(C)c2n1	0	80	4	3.5*	-1.8	i
CCOC(=O)C1C(=O)NC(SCC(=O)OC)=C(C#N)C1c1ccccc1OCC (configuration not stated)	16	91	-1	0.89	0.2	i
C=CCSC1=N/C(=C\C=C\c2ccco2)C(=O)S1	14	2.1*	9	-0.43	-0.043	i
Cc1ccc(Cl)c(OCC(=O)Nc2ccc3c(c2)OCCO3)c1	-18	91	-1	4.3*	-0.31	i
O=C(c1ccccc1F)N1CCN(c2cc(N3CCCCC3)c(F)cc2[N+](=O)[O-])CC1	·	·	·	·	·	i
Cc1ccc(N2C(N)=NC(N)=NC23CCCCC3)cc1	·	·	·	·	·	i
CCCCOC(=O)C1=C(C)NC2=C(C(=O)CC(C)(C)C2)C1c1ccccc1OC (configuration not stated)	·	·	·	·	·	i
CCOc1cccc2cc(C(=O)Nc3ccccc3)c(=O)oc12	·	·	·	·	·	i
O=S(=O)(NCCCCCNS(=O)(=O)c1ccc(F)cc1)c1ccc(F)cc1	3	111	2	-0.26	-0.21	i
COc1cc(C(=O)NCc2n[nH]c(=S)n2-c2cccc(C(F)(F)F)c2)cc(OC)c1OC	·	·	·	·	·	i
CCSc1nnc(-c2ccc(Cl)cc2Cl)o1	-14	72	-8	0.07	2*	i
COC(=O)c1ccccc1S(=O)(=O)N(Cc1ccco1)Cc1cc2cc(OC)ccc2[nH]c1=O	9	74	1	7.7*	-0.19	i
